# Key:
# Estrogen receptor [1] = molecular target: T1, Estrogen receptor (Homo sapiens, UniProt P03372); test: Binding affinity to recombinant human GST-tagged ERalpha LBD expressed in baculovirus-infected insect cells by lantha screen assay
# T1 sequence (P03372 whole entry): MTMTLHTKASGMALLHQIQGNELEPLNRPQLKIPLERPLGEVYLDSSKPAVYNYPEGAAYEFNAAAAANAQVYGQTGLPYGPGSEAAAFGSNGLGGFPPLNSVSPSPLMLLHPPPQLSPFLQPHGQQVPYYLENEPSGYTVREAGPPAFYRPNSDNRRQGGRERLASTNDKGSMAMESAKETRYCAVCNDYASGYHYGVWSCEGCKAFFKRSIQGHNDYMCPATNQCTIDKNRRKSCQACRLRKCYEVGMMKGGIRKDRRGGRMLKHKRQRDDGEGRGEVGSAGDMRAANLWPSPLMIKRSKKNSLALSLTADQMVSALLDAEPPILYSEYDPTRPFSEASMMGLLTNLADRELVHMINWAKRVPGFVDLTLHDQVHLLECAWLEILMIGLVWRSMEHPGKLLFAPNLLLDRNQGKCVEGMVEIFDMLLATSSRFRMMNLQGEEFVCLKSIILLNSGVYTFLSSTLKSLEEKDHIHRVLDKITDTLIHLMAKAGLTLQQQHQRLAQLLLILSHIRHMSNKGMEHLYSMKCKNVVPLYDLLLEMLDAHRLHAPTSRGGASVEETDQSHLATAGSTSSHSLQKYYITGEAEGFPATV
# Estrogen receptor [2] = molecular target: T1, Estrogen receptor; test: Induction of ERalpha degradation in human MCF7 cells after 18 to 24 hrs by in multiplexed cell assay; format: cell-based
# Procedure, shortened: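 MCF-7 cells were kept at 37 °C, 5% CO₂ in phenol red-free RPMI1640 with 5% charcoal-stripped FCS and 2 mmol/L glutamine. Compounds came from 10 mmol/L DMSO stocks.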
# [3] = Fraction unbound in 10% human plasma by equilibrium dialysis; format: ADME, cell-free; details: 10% plasma
# Procedure, shortened: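 Equilibrium dialysis from DMSO stock in 10% plasma, either Alderley Park Han Wistar rat plasma or human plasma.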
# [4] = Intrinsic clearance in rat hepatocytes assessed per million cells; format: ADME, cell-based, Hepatocyte; details: read-out: CLH
# Procedure, shortened: (§1)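 Rate of metabolism (µl/min/10⁶ cells) measured from DMSO stock in isolated hepatocytes diluted to 1x10⁶ cells/mL.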
# [5] = Intrinsic clearance in human hepatocytes assessed per million cells; format: ADME, cell-based, Hepatocyte; details: read-out: CLH; procedure, shortened: as §1
# [6] = Efflux ratio of apparent permeability in human Caco2 cells at 10 uM; format: ADME, cell-based; details: Caco-2
# Procedure, shortened: (§2)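 Compound at 10 μM incubated on cultured Caco-2 or MDCK cells. Permeability was measured apical-to-basolateral and basolateral-to-apical, and efflux ratio was taken as (B to A)/(A to B).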
# [7] = Apparent permeability in MDCK cells at 10 uM; format: ADME, cell-based, Canis lupus familiaris; details: dog; procedure, shortened: as §2
# [8] = Efflux ratio of apparent permeability in MDCK cells at 10 uM; format: ADME, cell-based, Canis lupus familiaris; details: dog; procedure, shortened: as §2
# [9] = Solubility of the compound in phosphate buffer at pH 7.4 after 24 hrs; format: physicochemical
# Procedure, shortened: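 Solubility in aqueous phosphate buffer at pH 7.4 after 24 h at 25 °C.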
# [10] = Fraction unbound in mouse plasma by equilibrium dialysis; format: ADME, cell-free
# [11] = Fraction unbound in dog plasma by equilibrium dialysis; format: ADME, cell-free, Canis lupus familiaris
# [12] = Volume of distribution at steady state in dog at 0.5 mg/kg, iv or 1 mg/kg, po; format: ADME, organism-based, Canis lupus familiaris; details: in vivo, read-out: Vdss
# Procedure, shortened: (§3)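 Single IV dose of 0.5 mg/kg and oral dose of 1 mg/kg in rat and dog. Both routes were formulated in 5% DMSO:95% hydroxypropyl β-cyclodextrin (30% w/v), at 1 mL/kg IV and 4 mL/kg PO.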
# [13] = Half life in rat at 0.5 mg/kg, iv or 1 mg/kg, po; format: ADME, organism-based; details: in vivo; procedure, shortened: as §3
# [14] = Oral bioavailability in dog at 1 mg/kg; format: ADME, organism-based, Canis lupus familiaris; details: in vivo; procedure, shortened: as §3
# [15] = AUC in rat at 1 mg/kg, po; format: ADME, organism-based; details: in vivo, read-out: AUC; procedure, shortened: as §3
# [16] = AUC in dog at 1 mg/kg, po; format: ADME, organism-based, Canis lupus familiaris; details: in vivo; procedure, shortened: as §3
# Estrogen receptor [17] = molecular target: T1, Estrogen receptor; test: Agonist activity at ERalpha in human MCF7 cells assessed as effect on PR protein expression after 5 hrs by formaldehyde-staining based assay; format: cell-based
# Estrogen receptor [18] = molecular target: T1, Estrogen receptor; test: Induction of ERalpha degradation in human MCF7 cells assessed as reduction in ERalpha protein expression after 5 hrs in presence of […] tamoxifen by formaldehyde-staining based assay; format: cell-based
# Estrogen receptor [19] = molecular target: T1, Estrogen receptor; test: Antagonist activity at ERalpha in human MCF7 cells assessed as inhibition of estradiol-driven PR response by microplate cytometry; format: cell-based
# Mus musculus [20] = test: In vivo antagonist activity at ERalpha in tumor of human MCF7 cells xenografted in po dosed SCID CB17 mouse assessed as reduction in PR levels administered once daily for 3 days measured after 24 hrs post last dose by Western blot analysis; format: functional, organism-based
# Procedure, shortened: (§4)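 Male SCID mice carried a 0.5 mg/21 day s.c. estrogen pellet, with 5x10^6 MCF-7 cells implanted s.c. in the hind flank 24 h later. Groups of 5 were randomised at 0.5–0.8 cm³ and gavaged once daily for 3 d in PEG400/Captisol/water vehicle at 10 ml/kg. Tumours were taken 24 h post-dose, and PR was read by Western blot normalized to vinculin.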
# Mus musculus [21] = test: In vivo antagonist activity at ERalpha in tumor of human MCF7 cells xenografted in SCID CB17 mouse assessed as reduction in normalized PR levels at 50 mg/kg, po administered once daily for 3 days measured after 24 hrs post last dose by Western blot analysis relative to control; format: functional; set-up: scale not given: the % may be the effect or the level left; procedure, shortened: as §4
# [22] = Glutathione reactivity in human liver microsomes assessed as GSH trapping ratio of compound to clozapine; format: ADME, Microsome
# Procedure, shortened: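 Glutathione trapping in human liver microsomes, expressed as a ratio to clozapine.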
# Cytochrome P450 2C9 = Cytochrome P450 2C9 (Homo sapiens, UniProt P11712); test: Inhibition of CYP2C9 in human liver microsomes; format: ADME
# Chain of Cytochrome P450 2C9 (P11712 whole entry, canonical isoform): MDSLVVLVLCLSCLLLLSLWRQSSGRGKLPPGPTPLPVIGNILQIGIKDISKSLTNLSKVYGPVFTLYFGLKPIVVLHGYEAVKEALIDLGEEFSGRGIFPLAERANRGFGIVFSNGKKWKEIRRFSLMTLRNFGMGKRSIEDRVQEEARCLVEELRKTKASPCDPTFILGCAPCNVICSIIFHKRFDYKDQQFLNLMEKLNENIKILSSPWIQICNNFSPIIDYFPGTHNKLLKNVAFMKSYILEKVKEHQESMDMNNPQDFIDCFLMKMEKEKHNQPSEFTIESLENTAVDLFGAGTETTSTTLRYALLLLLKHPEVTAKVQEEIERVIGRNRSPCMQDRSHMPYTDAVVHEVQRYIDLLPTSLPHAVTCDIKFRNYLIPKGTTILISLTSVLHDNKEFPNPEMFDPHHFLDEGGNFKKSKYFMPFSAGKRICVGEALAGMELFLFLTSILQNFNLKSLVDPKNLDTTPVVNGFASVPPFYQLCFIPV
# Procedure, shortened: (§5)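 High-throughput human liver microsome assay across a panel of five CYP isoforms, giving IC50.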
# [23] = molecular target: Voltage-gated inwardly rectifying potassium channel KCNH2 (Homo sapiens, UniProt Q12809); test: Inhibition of human ERG by plate based planar patch clamp assay
# Chain of Voltage-gated inwardly rectifying potassium channel KCNH2 (Q12809 whole entry): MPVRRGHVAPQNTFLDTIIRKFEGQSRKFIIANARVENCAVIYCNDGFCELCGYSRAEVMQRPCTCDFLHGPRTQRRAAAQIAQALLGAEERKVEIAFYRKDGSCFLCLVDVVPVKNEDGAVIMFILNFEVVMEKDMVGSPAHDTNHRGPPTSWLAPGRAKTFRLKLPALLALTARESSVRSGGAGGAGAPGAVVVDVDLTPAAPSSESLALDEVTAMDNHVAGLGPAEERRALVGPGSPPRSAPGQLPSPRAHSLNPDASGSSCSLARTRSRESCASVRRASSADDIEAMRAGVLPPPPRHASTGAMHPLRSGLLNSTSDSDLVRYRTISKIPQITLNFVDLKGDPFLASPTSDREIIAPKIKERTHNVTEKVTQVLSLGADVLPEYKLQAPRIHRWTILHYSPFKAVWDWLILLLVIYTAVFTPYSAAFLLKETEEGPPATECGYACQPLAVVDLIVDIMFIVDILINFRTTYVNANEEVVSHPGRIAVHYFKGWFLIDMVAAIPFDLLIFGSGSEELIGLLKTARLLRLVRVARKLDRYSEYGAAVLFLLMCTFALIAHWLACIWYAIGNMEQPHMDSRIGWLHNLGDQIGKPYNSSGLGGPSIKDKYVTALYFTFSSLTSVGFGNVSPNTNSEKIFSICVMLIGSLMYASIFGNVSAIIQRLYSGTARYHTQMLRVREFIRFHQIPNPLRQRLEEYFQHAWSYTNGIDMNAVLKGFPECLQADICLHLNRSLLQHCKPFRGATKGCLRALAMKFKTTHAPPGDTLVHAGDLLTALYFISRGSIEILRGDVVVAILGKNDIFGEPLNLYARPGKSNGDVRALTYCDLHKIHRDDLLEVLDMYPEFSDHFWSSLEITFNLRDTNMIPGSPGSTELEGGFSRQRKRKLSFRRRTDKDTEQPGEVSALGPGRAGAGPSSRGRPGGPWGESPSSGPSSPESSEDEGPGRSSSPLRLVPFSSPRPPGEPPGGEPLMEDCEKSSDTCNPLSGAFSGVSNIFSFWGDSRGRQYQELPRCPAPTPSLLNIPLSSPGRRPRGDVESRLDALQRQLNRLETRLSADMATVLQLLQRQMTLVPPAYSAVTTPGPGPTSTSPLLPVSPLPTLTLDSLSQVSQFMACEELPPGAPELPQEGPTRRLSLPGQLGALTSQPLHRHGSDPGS
# Cytochrome P450 2C19 = Cytochrome P450 2C19 (Homo sapiens, UniProt P33261); test: Inhibition of CYP2C19 in human liver microsomes; format: ADME; procedure, shortened: as §5
# Chain of Cytochrome P450 2C19 (P33261 whole entry): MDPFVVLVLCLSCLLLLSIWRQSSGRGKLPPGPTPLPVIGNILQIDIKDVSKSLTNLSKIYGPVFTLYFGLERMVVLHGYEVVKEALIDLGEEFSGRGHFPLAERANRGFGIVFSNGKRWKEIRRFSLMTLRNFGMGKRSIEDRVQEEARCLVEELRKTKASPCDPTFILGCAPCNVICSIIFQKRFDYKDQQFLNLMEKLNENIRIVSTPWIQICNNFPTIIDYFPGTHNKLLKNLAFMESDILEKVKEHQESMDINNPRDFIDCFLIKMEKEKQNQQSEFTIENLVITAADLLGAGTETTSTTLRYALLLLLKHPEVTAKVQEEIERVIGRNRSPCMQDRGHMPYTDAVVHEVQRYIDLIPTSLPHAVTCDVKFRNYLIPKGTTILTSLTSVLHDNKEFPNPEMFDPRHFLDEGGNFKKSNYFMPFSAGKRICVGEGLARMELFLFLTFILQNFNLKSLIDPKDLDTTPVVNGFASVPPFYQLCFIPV
# [24] = Stability in pH 1 deuterated buffer assessed as compound remaining after 8 days by 1H NMR spectroscopy; format: physicochemical; details: pH 4 deuterated buffer, in the assay text read “pH 4” for “pH 1”, read-out: Stability
# Procedure, shortened: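 Compound diluted from a 25 mM DMSO-d6 stock to a final 1 mM in each deuterated buffer. Followed by ¹H NMR (500 MHz, water suppression, 64 scans) and LC-MS at 0, 24, 72 and 192 h (8 days).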
# [25] = Intrinsic clearance in dog hepatocytes assessed per million cells; format: ADME, cell-based, Canis lupus familiaris, Hepatocyte; details: read-out: CLH; procedure, shortened: as §1
# [26] = Toxicity in SCID CB17 mouse xenografted with human MCF7 cells at 20 mg/kg, po administered once daily and measured on day 20 of dosing; details: in vivo, 20 d
smiles,measurement,setting,value
C[C@@H]1Cc2c(ccc3[nH]ncc23)[C@@H](c2c(F)cc(/C=C/C(=O)O)cc2F)N1CC(C)(C)F,IC50,Estrogen receptor [1],0.316 nM
same,IC50,Estrogen receptor [2],0.251 nM
same,fraction unbound,[3],0.0058
same,hepatocyte CLint,[4],26 µL/min/1e6 cells
same,hepatocyte CLint,[5],17 µL/min/1e6 cells
same,efflux ratio at 10 µM,[6],1.4
same,Papp at 10 µM,[7],11 ×10⁻⁶ cm/s
same,efflux ratio at 10 µM,[8],0.6
same,solubility at 24 h,[9],> 1000 µM
same,fraction unbound,[10],0.0095
same,fraction unbound,[11],0.0032
same,Vd,[12],0.58 L/kg
same,half-life,[13],1.2 h
same,bioavailability,[14],45%
same,AUC,[15],0.83 µM·h
same,AUC,[16],3.2 µM·h
same,IC50,Estrogen receptor [17],> 3160 nM
same,IC50,Estrogen receptor [18],7.94 nM
same,IC50,Estrogen receptor [19],1 nM
same,Activity,Mus musculus [20],Dose-dependent effect
same,Activity,Mus musculus [21],93%
same,Ratio,[22],< 0.04
same,IC50,Cytochrome P450 2C9,2500 nM
same,IC50,[23],> 100000 nM
same,IC50,Cytochrome P450 2C19,> 30000 nM
same,remaining at 192 h,[24],58%
same,hepatocyte CLint,[25],17 µL/min/1e6 cells
same,Activity,[26],Non-Toxic

# — ChEMBL document CHEMBL4368914, “Tricyclic Indazoles-A Novel Class of Selective Estrogen Receptor Degrader Antagonists” (J Med Chem, 2019)
